The results in this text go back to ChEMBL document CHEMBL1126202, “Dual-action penems and carbapenems” (J Med Chem, 1992).

The subject of assay [1] is Staphylococcus aureus. Nature of the assay: In vitro antibacterial activity against Staphylococcus aureus 67(methicillin resistant). In kind it is functional. A digest of the protocol:
(§1)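 MIC by agar dilution on Mueller-Hinton agar. Compounds were serially 2-fold diluted in water, final 128 to 0.0156 μg/mL in agar. Inoculum: overnight broth culture diluted 100-fold, applied with a Steers replicator.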

The test system of another assay is Clostridium perfringens. Nature of the assay: In vitro antibacterial activity against Clostridium perfringens 13424. In kind it is functional. A digest of the protocol:
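MIC by broth dilution in microtiter plates, run in an oxygen-free hydrogen–carbon dioxide atmosphere. Medium: Schaedler's broth with coenzyme I and hemin added.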

Assay [2] has as its system Escherichia coli. In words: In vitro antibacterial activity against Escherichia coli TEM-1 (constitutive beta-lactamase producer). In kind it is functional. A digest of the protocol:
(§2)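 MIC was determined by agar dilution on Mueller-Hinton agar. Serial 2-fold aqueous dilutions were diluted 10-fold in agar to give final concentrations of 128 to 0.0156 μg/mL. Plates were inoculated by Steers replicator with overnight broth cultures diluted 100-fold.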

The subject of assay [3] is Pseudomonas aeruginosa. Nature of the assay: In vitro antibacterial activity against Pseudomonas aeruginosa 18SH (constitutive beta-lactamase producer). In kind it is functional. A digest of the protocol: as §2
In assay [4] the test system is Escherichia coli. Nature of the assay: In vitro antibacterial activity against Escherichia coli 257. In kind it is functional.
Assay [5] relates to Escherichia coli. Nature of the assay: Effect on replication DNA biosynthesis in Escherichia coli H560 (permeabilised cells). The format is functional, organism-based. The procedure, abridged:
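Toluene-permeabilized E. coli H560 cells were used. Replicative DNA synthesis was measured as ATP-dependent [3H]thymidine incorporation into trichloroacetic acid-insoluble material. IC50 is the concentration giving 50% inhibition.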

Another assay deals with Klebsiella pneumoniae. Nature of the assay: In vitro antibacterial activity against klebsiella pneumoniae A. In kind it is functional. The procedure, abridged:
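Agar-dilution MIC on Mueller-Hinton agar. Serial 2-fold dilutions were made in water, giving final agar concentrations of 128 to 0.0156 μg/mL. Inoculum was an overnight broth culture diluted 100-fold, applied with a multipoint replicator.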

For assay [6], the target named is Penicillin-binding protein 2 (Staphylococcus aureus) (UniProt Q53729). Nature of the assay: Concentration inhibiting [14C]- Penicillin G binding to Staphylococcus aureus ATCC 29213 Penicillin binding protein 2, 80 kDa.
A further assay concerns Proteus vulgaris. In words: In vitro antibacterial activity against proteus vulgaris ATCC 6380 (constitutive beta-lactamase producer). In kind it is functional. A digest of the protocol:
(§3)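 Proteus MICs were determined by agar dilution on Mueller-Hinton agar containing 3% agar. Serial 2-fold dilutions gave final concentrations of 128 to 0.0156 μg/mL. Plates were replicator-inoculated with 100-fold-diluted overnight broth cultures.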

In another assay the test system is Streptococcus pyogenes. Nature of the assay: In vitro antibacterial activity against Streptococcus pyogenes 4. In kind it is functional. A digest of the protocol:
(§4)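 Streptococcal MICs were determined by agar dilution on brain heart infusion agar supplemented with 20 units/mL bovine liver catalase. Final concentrations were 128 to 0.0156 μg/mL from 2-fold dilutions. Inocula were overnight broth cultures diluted 100-fold, applied by Steers replicator.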

In assay [7] the test system is Bacteroides thetaiotaomicron. Nature of the assay: In vitro antibacterial activity against Bacteroides thetaiotaomicron 62B. The format is functional. A digest of the protocol: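 Anaerobic MICs were determined in microtiter plates in Schaedler's broth supplemented with coenzyme I and hemin. Incubation was under an oxygen-free hydrogen-carbon dioxide atmosphere.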

Assay [8] concerns Escherichia coli. In words: In vitro antibacterial activity against Escherichia coli UB1005 (nalidixic acid-resistant strain). The format is functional. A digest of the protocol: as §2
The subject of assay [9] is Pseudomonas aeruginosa. In words: In vitro antibacterial activity against Pseudomonas aeruginosa 8780. The format is functional. A digest of the protocol:
as §2

The subject of another assay is Clostridioides difficile. Nature of the assay: In vitro antibacterial activity against Clostridium difficile 701. The format is functional.
The test system of the next assay is Proteus mirabilis. Nature of the assay: In vitro antibacterial activity against Proteus mirabilis 90. In kind it is functional. The procedure, abridged:
as §3

The test system of assay [10] is Escherichia coli. In words: Concentration inhibiting [14C]- Penicillin G binding to Escherichia coli UB1005 PBP4 (penicillin binding protein) 49 kDa. The format is functional. The procedure, abridged:
(§5)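 Solubilized membranes from sonicated E. coli UB1005 were used as the PBP source. Inhibition of [14C]penicillin G binding to the PBPs was measured.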

Assay [11] concerns Staphylococcus aureus. Nature of the assay: In vitro antibacterial activity against staphylococcus aureus smith. In kind it is functional. A digest of the protocol:
as §2

Assay [12] concerns Staphylococcus aureus. Nature of the assay: In vitro antibacterial activity against Staphylococcus aureus 753 (constitutive beta-lactamase producer). In kind it is functional. A digest of the protocol: as §1
Assay [13] has as its target T1, Peptidoglycan D,D-transpeptidase MrdA (Escherichia coli K-12) (UniProt P0AD65).
T1 sequence (whole entry): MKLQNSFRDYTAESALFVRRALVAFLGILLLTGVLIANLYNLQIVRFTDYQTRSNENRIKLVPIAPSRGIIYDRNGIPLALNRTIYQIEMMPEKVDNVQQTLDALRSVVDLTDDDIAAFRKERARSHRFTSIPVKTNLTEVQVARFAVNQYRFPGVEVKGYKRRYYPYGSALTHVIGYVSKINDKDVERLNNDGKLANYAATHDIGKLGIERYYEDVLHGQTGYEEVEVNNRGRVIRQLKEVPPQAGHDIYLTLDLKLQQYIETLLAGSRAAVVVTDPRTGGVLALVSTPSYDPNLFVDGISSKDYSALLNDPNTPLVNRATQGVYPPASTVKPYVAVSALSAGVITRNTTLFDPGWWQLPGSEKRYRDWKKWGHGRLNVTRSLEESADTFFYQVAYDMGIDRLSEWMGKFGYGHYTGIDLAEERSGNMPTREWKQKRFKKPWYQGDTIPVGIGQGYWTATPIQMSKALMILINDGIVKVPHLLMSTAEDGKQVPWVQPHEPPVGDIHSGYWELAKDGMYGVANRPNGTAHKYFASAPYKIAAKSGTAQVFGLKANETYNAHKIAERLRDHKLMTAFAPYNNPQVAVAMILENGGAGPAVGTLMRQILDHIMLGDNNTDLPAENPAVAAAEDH
In words: Concentration inhibiting [14C]- Penicillin G binding to Escherichia coli UB1005 PBP2 (penicillin binding protein) 66 kDa. A digest of the protocol: as §5

For another assay, the system named is Streptococcus pneumoniae. Nature of the assay: In vitro antibacterial activity against streptococcus pneumoniae 6301. In kind it is functional. The procedure, abridged: as §4
Assay [14] has as its target T2, Penicillin-binding protein 2b (Staphylococcus aureus) (UniProt Q9XDB3).
T2 sequence (whole entry): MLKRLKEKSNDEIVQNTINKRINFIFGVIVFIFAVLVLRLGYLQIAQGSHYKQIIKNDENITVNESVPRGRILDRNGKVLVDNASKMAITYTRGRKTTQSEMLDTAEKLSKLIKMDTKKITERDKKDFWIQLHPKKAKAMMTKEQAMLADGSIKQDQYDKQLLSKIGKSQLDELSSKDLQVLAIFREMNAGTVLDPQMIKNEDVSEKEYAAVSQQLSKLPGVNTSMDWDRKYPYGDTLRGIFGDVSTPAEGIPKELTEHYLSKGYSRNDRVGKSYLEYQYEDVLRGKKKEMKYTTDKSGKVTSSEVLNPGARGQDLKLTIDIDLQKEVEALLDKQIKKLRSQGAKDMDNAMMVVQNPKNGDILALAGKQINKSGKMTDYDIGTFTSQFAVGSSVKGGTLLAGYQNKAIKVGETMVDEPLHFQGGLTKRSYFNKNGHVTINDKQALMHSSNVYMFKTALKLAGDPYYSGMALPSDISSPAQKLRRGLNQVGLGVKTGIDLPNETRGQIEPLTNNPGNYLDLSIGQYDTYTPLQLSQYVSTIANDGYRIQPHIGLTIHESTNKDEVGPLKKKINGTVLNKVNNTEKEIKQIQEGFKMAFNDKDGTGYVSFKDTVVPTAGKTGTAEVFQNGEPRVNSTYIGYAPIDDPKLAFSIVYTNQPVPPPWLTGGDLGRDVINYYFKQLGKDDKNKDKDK
Nature of the assay: Concentration inhibiting [14C]- Penicillin G binding to Staphylococcus aureus ATCC 29213 Penicillin binding protein 3, 75 kDa.

A value given as a limit tells only on which side of the number the result lay.

For the compound `C[C@@H](O)[C@H]1C(=O)N2C(C(=O)[O-])=C(COC(=O)N3CCN(c4cc5c(cc4F)c(=O)c(C(=O)O)cn5C4CC4)CC3)S[C@H]12.[Na+]`, the minimal inhibitory concentration (MIC) with Staphylococcus aureus [1] was 4 µg/mL; in the assay with Clostridium perfringens it was 0.25 µg/mL; in the assay with Escherichia coli [2], 0.0625 µg/mL; with Pseudomonas aeruginosa [3], 1 µg/mL; in the assay on Escherichia coli [4], 0.0625 µg/mL; with Klebsiella pneumoniae, 0.25 µg/mL. Further, the MIC was found to be 0.0625 µg/mL in the assay on Proteus vulgaris; 0.0313 µg/mL in the assay with Streptococcus pyogenes; 16 µg/mL in assay [7]; 4 µg/mL in the assay with Escherichia coli [8]; 2 µg/mL with Pseudomonas aeruginosa [9]; 8 µg/mL in the assay with Clostridioides difficile. For the same compound, the MIC in the assay on Proteus mirabilis came to 1 µg/mL; against Staphylococcus aureus [11] it was 0.125 µg/mL; in the assay on Staphylococcus aureus [12], 4 µg/mL; in the assay on Streptococcus pneumoniae, 0.0313 µg/mL. The compound further showed an IC50 in the assay with Escherichia coli [5] of 3 µg/mL. Moreover, the IC90 in assay [6] was 2 µg/mL; in the assay on Escherichia coli [10] it was more than 100 µg/mL; in [13], 30 µg/mL.

`C[C@@H](O)[C@H]1C(=O)N2C(C(=O)[O-])=C(COC(=O)c3cn(CCF)c4c(F)c(N5CCN(C)CC5)c(F)cc4c3=O)S[C@H]12.[Na+]`: the MIC with Staphylococcus aureus [1] is 1 µg/mL; in the assay on Clostridium perfringens, less than 0.125 µg/mL; in the assay with Escherichia coli [2], 0.5 µg/mL; against Escherichia coli [4], 0.25 µg/mL; in the assay on Klebsiella pneumoniae it was 0.5 µg/mL; against Proteus vulgaris it was 0.25 µg/mL. Moreover, the MIC in the assay on Streptococcus pyogenes was less than 0.0156 µg/mL; in assay [7] it was 4 µg/mL; against Escherichia coli [8], 2 µg/mL; against Pseudomonas aeruginosa [9] it was 16 µg/mL; in the assay with Clostridioides difficile, 1 µg/mL; against Proteus mirabilis, 1 µg/mL. For the same compound, the MIC was 0.125 µg/mL against Staphylococcus aureus [11], 2 µg/mL in the assay on Staphylococcus aureus [12] and less than 0.0156 µg/mL against Streptococcus pneumoniae. Besides, half-maximal inhibition in the assay with Escherichia coli [5] (IC50) required 4.7 µg/mL. The IC90 in [6] is 0.5 µg/mL; in assay [14], 0.5 µg/mL; with Escherichia coli [10], more than 100 µg/mL; in assay [13], 10 µg/mL.

For `C[C@@H](O)[C@H]1C(=O)N2C(C(=O)[O-])=C(CO)S[C@H]12.[Na+]`, the MIC was more than 64 µg/mL in the assay on Staphylococcus aureus [1]; 0.5 µg/mL against Clostridium perfringens; 4 µg/mL against Escherichia coli [2]; 8 µg/mL against Pseudomonas aeruginosa [3]; 4 µg/mL in the assay on Escherichia coli [4]; 0.125 µg/mL in the assay on Streptococcus pyogenes. Moreover, the MIC worked out at 0.125 µg/mL in assay [7]; 64 µg/mL against Pseudomonas aeruginosa [9]; 2 µg/mL in the assay with Clostridioides difficile; 8 µg/mL in the assay on Proteus mirabilis; 0.25 µg/mL with Staphylococcus aureus [11]. Further, the figures for the IC90 (in assay [14]; in the assay on Escherichia coli [10]; in assay [13]) were 10 µg/mL, more than 100 µg/mL and 30 µg/mL, respectively.

What is called MIC is the lowest concentration found to suppress growth. For orientation: IC50 means the concentration that gives 50% inhibition. Read a high IC50 as a need for much substance. By IC90 is commonly meant the point of the concentration-response curve where the effect stands at 90%. A low value points to greater potency.
